From publication PMC6176901 (ChemMedChem, 2018)

Experiments:
[1] = system: CCRF-CEM (T-lymphoblastic leukemia); experiment: Cytotoxic MTS assay, CCRF-CEM; format: cell-based; details: Homo sapiens, 72 h, read-out: Cytotoxic activity IC50, CCRF-CEM
How it was run: (§1)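 Human lines grown in DMEM/RPMI 1640 with 10% fetal calf serum; CEM-DNR and K562-TAX sublines selected in rising daunorubicin or paclitaxel. Seeded at 25000–35000 cells/mL in 384-well plates; DMSO solutions added at time zero; 72 h at 37 °C, 5% CO2. MTS added for 1–4 h; OD at 490 nm. Survival versus control wells; IC50 from dose-response curves. Technical duplicates, ≥3 biological replicates.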

[2] = Cytotoxic MTS assay, BJ; format: cell-based; details: human, BJ cells (non-malignant fibroblasts)
How it was run: as §1

[3] = system: cancer and non-malignant cell lines; experiment: Cytotoxic MTS assay, statements over several cell lines; format: cell-based; details: read-out: cytotoxicity, range over sensitive lines
How it was run: as §1

[4] = Cytotoxic MTS assay, MRC-5; format: cell-based; details: human, MRC-5 cells (non-malignant lung fibroblasts)
How it was run: as §1

[5] = system: U2OS (Human Bone Osteosarcoma Epithelial Cells); experiment: Cytotoxic MTS assay, U2OS; format: cell-based; details: 72 h, read-out: Cytotoxic activity IC50, U2OS
How it was run: as §1

[6] = target: hERManI; details: read-out: Ki for hERManI (in AspMan column); cited from earlier work
[7] = system: A549 (human lung adenocarcinoma); experiment: Cytotoxic MTS assay, A549; format: cell-based; details: A549, 72 h, read-out: Cytotoxic activity IC50, A549
How it was run: as §1

[8] = system: CEM-DNR (T-lymphoblastic leukemia, daunorubicin resistant); experiment: Cytotoxic MTS assay, CEM-DNR; format: cell-based; details: Homo sapiens, 72 h, read-out: Cytotoxic activity IC50, CEM-DNR
How it was run: as §1

[9] = system: K562 (acute myeloid leukemia); experiment: Cytotoxic MTS assay, K562; format: cell-based
How it was run: as §1

[10] = cited from earlier work
[11] = system: K562-TAX (acute myeloid leukemia, overexpressing the P-glycoprotein); experiment: Cytotoxic MTS assay, K562-TAX; format: cell-based; details: 72 h, read-out: Cytotoxic activity IC50, K562-TAX
How it was run: as §1

[12] = target: LMan (human lysosomal α-mannosidase); details: read-out: LMan IC50 (in LManII column); ref 9a; cited from earlier work
[13] = target: GMII (human Golgi α-mannosidase II); details: ref 9a, cited from earlier work

Structure (SMILES)	IC50 [1] [µM]	IC50 at 72 h [2] [µM]	IC50 [3] [µM]	IC50 at 72 h [4] [µM]	IC50 [5] [µM]	Ki [6] [µM]	IC50 [7] [µM]	IC50 [8] [µM]	IC50 ([9]; Homo sapiens, K562, 72 h, read-out: Cytotoxic activity IC50, K562) [µM]	K562 inhibition, in words ([9]; non-resistant K562)	pKa ligand, Water pH=7, calculated by Sladek et al. [10]	IC50 [11] [µM]	IC50 [12] [µM]	IC50 ([13]; read-out: GMII IC50 (in GMIIb column)) [µM]	Selectivity index, LMan/GMII [13]
O[C@H]1[C@H]2[C@H](O)CCCN2C[C@H]1O [Compound 1, (1S,2R,8R,8aR)-trihydroxy-indolizidine]	113 ± 12	> 200	110 to 140	> 200	> 200	> 10000	> 200	132 ± 20	> 200	did not inhibit	7.8	137 ± 13			
OC[C@@H](O)[C@H]1NC[C@@H](O)[C@H]1O [Compound 24, 1,4-dideoxy-1,4-imino-D-mannitol]											6.6		13	100	
OC[C@@H](O)[C@@H]1[C@H](O)[C@H](O)CN1Cc1ccccc1 [Compound 25]															2
